The source of these data is ChEMBL document CHEMBL2146385, “Synthesis and antiviral evaluation of bis(POM) prodrugs of (E)-[4'-phosphono-but-2'-en-1'-yl]purine nucleosides” (Eur J Med Chem, 2012).

Each structure is given as a SMILES string. Activity calls are given as the source filed them. The calls are words filed in the database; no cut-off is given here.

Data set [1] is described as follows: Cytotoxicity against CRFK cells after 3 days. In kind it is cell-based, Felis catus. The settings on record: cat.
In data set [2] the test system is Felid alphaherpesvirus 1. The experiment in a line: Antiviral activity against Feline herpesvirus infected in CRFK cells assessed as inhibition of virus-induced cytopathicity after 3 days. The settings on record: Felid alphaherpesvirus 1, CRFK, 72 h. In kind it is functional, organism-based.
Data set [3] concerns Human respirovirus 3. The experiment in a line: Antiviral activity against Parainfluenza-3 virus infected in african green monkey Vero assessed as inhibition of virus-induced cytopathicity after 3 days. It is filed as functional, organism-based. An outline of the steps: (§1)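 Confluent cell monolayers infected with 100 CCID50 of virus in the presence of test compound at 100, 20,... μM. Cytopathicity was scored once it was complete in untreated infected controls.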

Data set [4] concerns Sindbis virus. Description: Antiviral activity against Sindbis virus infected in african green monkey Vero assessed as inhibition of virus-induced cytopathicity after 3 days. It is filed as functional, organism-based. An outline of the steps: as §1
A general note: Damage to the host cells serves as the signal in cytopathic effect assays.

Data set [5] is described as follows: Cytotoxicity against HEL assessed as minimum compound concentration causes microscopically detectable alteration of cell morphology after 3 days. It is filed as cell-based. To be noted: human, HEL cells.
In data set [6] the test system is Influenza A virus. Description: Antiviral activity against Influenza A virus H3N2 infected in MDCK assessed as inhibition of virus-induced cytopathicity after 3 days. It is filed as functional, organism-based.
Data set [7] deals with Human alphaherpesvirus 1. The experiment in a line: Antiviral activity against HSV1 KOS infected in HEL assessed as inhibition of virus-induced cytopathicity after 3 days. It is filed as functional, organism-based. The settings on record: Human alphaherpesvirus 1, KOS, 72 h.
Data set [8] deals with Mammalian orthoreovirus 1. Description: Antiviral activity against Reovirus-1 infected in african green monkey Vero assessed as inhibition of virus-induced cytopathicity after 3 days. In kind it is functional, organism-based. An outline of the steps: as §1
Data set [9] in a line: Cytotoxicity against HEL after 3 days. It is filed as cell-based. The settings on record: human, HEL cells. The gist of the method:
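HEL cells were seeded at 5×10^3 cells/well and allowed to grow for 24 h, then given medium with varying compound concentrations. After 3 days at 37 °C, cells were counted with a Coulter counter.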

Data set [10] relates to Human alphaherpesvirus 1. Description: Antiviral activity against acyclovir-resistant thymidine kinase deficient HSV1 KOS infected in HEL assessed as inhibition of virus-induced cytopathicity after 3 days. The settings on record: Human alphaherpesvirus 1, KOS, 72 h. It is filed as functional, organism-based.
In data set [11] the test system is Coxsackievirus B4. Description: Antiviral activity against Coxsackievirus B4 infected in human HeLa assessed as inhibition of virus-induced cytopathicity after 3 days. In kind it is functional, organism-based. An outline of the steps: as §1
Data set [12] concerns Influenza A virus. The experiment in a line: Antiviral activity against Influenza A virus H1N1 infected in MDCK assessed as inhibition of virus-induced cytopathicity after 3 days. In kind it is functional, organism-based.
In data set [13] the test system is Human alphaherpesvirus 2. The experiment in a line: Antiviral activity against HSV2 G infected in HEL assessed as inhibition of virus-induced cytopathicity after 3 days. It is filed as functional, organism-based. The settings on record: Human alphaherpesvirus 2, strain G, 72 h. The gist of the method: as §1
Data set [14] deals with Influenza B virus. The experiment in a line: Antiviral activity against Influenza B virus infected in MDCK assessed as inhibition of virus-induced cytopathicity after 3 days. In kind it is functional, organism-based.
For data set [15], the system named is Punta Toro virus. Description: Antiviral activity against Punta Toro virus infected in african green monkey Vero assessed as inhibition of virus-induced cytopathicity after 3 days. It is filed as functional, organism-based. The gist of the method:
as §1

Data set [16] deals with Vesicular stomatitis virus. The experiment in a line: Antiviral activity against Vesicular stomatitis virus infected in human HeLa assessed as inhibition of virus-induced cytopathicity after 3 days. In kind it is functional, organism-based.
In data set [17] the test system is Vesicular stomatitis virus. Description: Antiviral activity against Vesicular stomatitis virus infected in MDCK assessed as inhibition of virus-induced cytopathicity after 3 days. It is filed as functional, organism-based.
The subject of data set [18] is Vaccinia virus. The experiment in a line: Antiviral activity against Vaccinia virus infected in HEL assessed as inhibition of virus-induced cytopathicity after 3 days. In kind it is functional, organism-based. To be noted: Orthopoxvirus vaccinia, 72 h.
The test system of data set [19] is Respiratory syncytial virus. Description: Antiviral activity against Respiratory syncytial virus infected in human HeLa assessed as inhibition of virus-induced cytopathicity after 3 days. In kind it is functional, organism-based. An outline of the steps: as §1
The subject of data set [20] is Human alphaherpesvirus 3. Description: Antiviral activity against VZV OKA expressing thymidine kinase infected in HEL cells assessed as inhibition of virus-induced cytopathogenicity after 3 days. To be noted: Human alphaherpesvirus 3, strain Oka vaccine, 72 h. In kind it is functional, cell-based.
In data set [21] the test system is Human alphaherpesvirus 3. The experiment in a line: Antiviral activity against thymidine kinase-deficient VZV 07/1 infected in human HEL cells assessed as reduction of virus-induced cytopathogenicity after 3 days. It is filed as functional, organism-based. The settings on record: Human alphaherpesvirus 3, 07/1, HEL, 72 h.

`Nc1nc2c(ncn2COC(CO)CO)c(=O)[nH]1` [GANCICLOVIR]: the CC50 (in general, the concentration giving 50% cytotoxicity) at 72 h in [1] was > 100 µM. In data set [2], the EC50 (as a rule, the concentration at which the effect is half-maximal) was found to be 1.2 µM.

On to `CC(C)(C)C(=O)OCOP(=O)(C/C=C/Cn1cnc2c(=O)[nH]c(N)nc21)OCOC(=O)C(C)(C)C`, for which the result in data set [3], in data set [4], in [6], in data set [8], in data set [11] and in data set [12] was inactive. The outcome in data set [14], in [15], in data set [16], in data set [17] and in data set [19] was inactive. Besides, in data set [5], the MCC at 72 h is > 100 µM. Moreover, the EC50 was found to be 3.9 µM in data set [7]; 5.8 µM in [10]; 7.8 µM in data set [13]; 11 µM in [2]; 100 µM in data set [18]; 1.05 µM in [20]. In addition, the EC50 in data set [21] is 0.8 µM. Moreover, the CC50 at 72 h is 4.1 µM in data set [9] and > 100 µM in [1].

As for `CC(C)c1ccc(Nc2nc(N)nc3c2ncn3C/C=C/CP(=O)(OCOC(=O)C(C)(C)C)OCOC(=O)C(C)(C)C)cc1`, the result in data set [3], in data set [4], in [6], in data set [8], in data set [11] and in data set [12] was inactive. For the same compound, the result in data set [14], in data set [15], in data set [16], in [17] and in data set [19] was inactive. Also, the MCC at 72 h in data set [5] was > 100 µM. Also, the EC50 in data set [7] is > 100 µM; in data set [10], > 100 µM; in data set [13] it was > 100 µM; in [18], > 100 µM; in data set [20] it was > 20 µM; in [21], > 100 µM. The midpoint of cytotoxicity in [9], the CC50 at 72 h, lay at 46 µM.

Consider `CC(C)(C)C(=O)OCOP(=O)(C/C=C/Cn1cnc2c(NC3CCCCC3)nc(N)nc21)OCOC(=O)C(C)(C)C`, for which the result in data set [3], in data set [4], in data set [6], in data set [8], in [11] and in [12] was inactive. Besides, the result in data set [14], in data set [15], in data set [16], in data set [17] and in [19] was inactive. Also, the MCC at 72 h in data set [5] was found to be 100 µM. Also, the EC50 is > 100 µM in [7]; > 100 µM in data set [10]; > 100 µM in data set [13]; > 100 µM in data set [18]; 6.34 µM in [20]; 20 µM in [21]. In data set [9], this compound displayed a CC50 at 72 h of 9 µM.

Take `CC(C)(C)C(=O)OCOP(=O)(C/C=C/Cn1cnc2c(N)ncnc21)OCOC(=O)C(C)(C)C`: the result in data set [3], in [4], in data set [6], in data set [8], in data set [11] and in data set [12] was inactive. The result in data set [14], in data set [15], in data set [16], in data set [17] and in data set [19] was inactive. Besides, the MCC at 72 h in data set [5] is > 100 µM. In addition, the EC50 in [7] is > 100 µM; in [10], 20 µM; in data set [13] it was 45 µM; in data set [18], > 100 µM; in [20], 12.6 µM; in [21], 13.5 µM. The compound further yielded a CC50 at 72 h in data set [9] of 11.6 µM.

Regarding `CC(C)c1ccc(Nc2ncnc3c2ncn3C/C=C/CP(=O)(OCOC(=O)C(C)(C)C)OCOC(=O)C(C)(C)C)cc1`, the outcome in data set [3], in [4], in [6], in data set [8], in [11] and in [12] was inactive. In addition, the result in data set [14], in data set [15], in data set [16], in data set [17] and in data set [19] was inactive. Besides, the MCC at 72 h in data set [5] is 100 µM. Moreover, the EC50 in data set [7] is > 100 µM; in data set [10], > 100 µM; in [13], > 100 µM; in [18], > 100 µM; in data set [20], > 20 µM; in data set [21], > 20 µM. For the same compound, the CC50 at 72 h in data set [9] worked out at 32.3 µM.

Regarding `CCCCNc1nc(N)nc2c1ncn2C/C=C/CP(=O)(OCOC(=O)C(C)(C)C)OCOC(=O)C(C)(C)C`, the result in [3], in data set [4], in data set [6], in data set [8], in [11] and in data set [12] was inactive. For the same compound, the outcome in data set [14], in [15], in data set [16], in [17] and in [19] was inactive. Further, the MCC at 72 h in data set [5] was > 100 µM. Moreover, the EC50 in [7] is > 100 µM; in data set [10], > 100 µM; in data set [13], > 100 µM; in [18], > 100 µM; in data set [20], 32.4 µM; in data set [21] it was 43.6 µM. The compound also returned a CC50 at 72 h in data set [9] of 60 µM.

As to `CC(C)(C)C(=O)OCOP(=O)(C/C=C/Cn1cnc2c(NC3CC3)ncnc21)OCOC(=O)C(C)(C)C`, the result in data set [3], in data set [4], in [6], in [8], in data set [11] and in data set [12] was inactive. In addition, the outcome in [14], in data set [15], in data set [16], in data set [17] and in data set [19] was inactive. For the same compound, the MCC at 72 h in [5] is > 100 µM. Also, the EC50 in [7] was > 100 µM; in data set [10], > 100 µM; in [13] it was > 100 µM; in data set [18], > 100 µM; in data set [20], 55.7 µM; in data set [21], 47.2 µM. This compound had a CC50 at 72 h in data set [9] of 39.6 µM.
